What was measured:
[1] = Half life of compound in rat; type: ADME; conditions: in vivo
Thromboxane A2 receptor = biological target: T1, Thromboxane A2 receptor (Homo sapiens, UniProt P21731); assay: Binding affinity against human Prostanoid TP receptor
T1 sequence (P21731 whole entry): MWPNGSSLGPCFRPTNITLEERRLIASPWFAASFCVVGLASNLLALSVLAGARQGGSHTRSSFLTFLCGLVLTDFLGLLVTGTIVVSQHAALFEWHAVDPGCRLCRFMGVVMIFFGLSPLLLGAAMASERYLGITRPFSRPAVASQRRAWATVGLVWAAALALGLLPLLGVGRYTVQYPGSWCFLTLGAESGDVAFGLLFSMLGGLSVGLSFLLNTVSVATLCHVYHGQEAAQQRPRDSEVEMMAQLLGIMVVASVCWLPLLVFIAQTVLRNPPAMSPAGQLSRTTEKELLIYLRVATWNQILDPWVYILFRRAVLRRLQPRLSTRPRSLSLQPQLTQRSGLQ

[2] = biological target: T2, Prostaglandin E2 receptor EP1 subtype (Homo sapiens, UniProt P34995); assay: Binding affinity against Prostaglandin E receptor was determined in human
T2 sequence (P34995 whole entry): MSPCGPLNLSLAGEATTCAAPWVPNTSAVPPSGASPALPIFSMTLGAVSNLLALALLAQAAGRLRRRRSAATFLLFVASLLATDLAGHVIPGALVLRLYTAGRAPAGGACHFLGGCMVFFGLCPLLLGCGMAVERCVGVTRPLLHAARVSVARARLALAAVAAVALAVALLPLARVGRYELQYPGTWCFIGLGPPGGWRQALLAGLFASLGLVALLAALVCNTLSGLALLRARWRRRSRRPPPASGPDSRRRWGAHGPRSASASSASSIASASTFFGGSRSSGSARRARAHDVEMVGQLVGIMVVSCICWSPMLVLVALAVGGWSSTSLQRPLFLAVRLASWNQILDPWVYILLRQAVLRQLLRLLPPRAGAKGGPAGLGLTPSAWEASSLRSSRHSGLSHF

[3] = biological target: T2, Prostaglandin E2 receptor EP1 subtype; assay: Binding affinity against Prostaglandin E receptor in presence of 2% human serum albumin
[4] = biological target: T3, Prostaglandin E2 receptor EP1 subtype (Homo sapiens) (UniProt P34995); assay: Inhibitory activity against Prostaglandin E receptor in functional cell based assay
T3 sequence (whole entry): T2 sequence (P34995 whole entry)
Method in brief: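 HEK293 cells stably expressing human EP1, grown with hygromycin B and G418 at 37 °C and 6% CO2, seeded one day before, then loaded with FLIPR no-wash dye for 1 h at 37 °C in HBSS/20 mM HEPES pH 7.4. FLIPR fluorescence read after a 10 min antagonist preincubation and 5 min PGE2. PGE2 curves (0.001–30 µM) run alone and at three fixed antagonist concentrations; Kb reported.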

[5] = biological target: T4, Prostaglandin E2 receptor EP1 subtype (Rattus norvegicus, UniProt P70597); assay: Binding affinity towards Prostaglandin E receptor was determined in rat
T4 sequence (P70597 whole entry): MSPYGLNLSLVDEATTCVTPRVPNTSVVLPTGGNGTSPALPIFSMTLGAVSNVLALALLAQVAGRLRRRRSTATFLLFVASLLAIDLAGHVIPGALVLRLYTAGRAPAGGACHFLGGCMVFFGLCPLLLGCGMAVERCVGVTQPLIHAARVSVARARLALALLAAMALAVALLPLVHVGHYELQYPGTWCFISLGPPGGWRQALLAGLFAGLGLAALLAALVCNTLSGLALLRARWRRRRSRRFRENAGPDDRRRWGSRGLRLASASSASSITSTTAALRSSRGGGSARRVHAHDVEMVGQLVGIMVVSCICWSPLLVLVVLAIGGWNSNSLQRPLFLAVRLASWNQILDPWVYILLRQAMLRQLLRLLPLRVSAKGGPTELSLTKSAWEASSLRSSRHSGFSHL

[6] = Maximum plasma concentration of compound in rat at 4 h; type: ADME, organism-based
[7] = Bioavailability of compound in rat; type: ADME, organism-based; conditions: in vivo

Row | half-life [1] [h] | Ki (Thromboxane A2 receptor) [nM] | Ki [2] [nM] | Ki [3] [nM] | Kb [4] [nM] | Ki [5] [nM] | Cmax [6] [µM] | bioavailability [7] [%] | SMILES
1 | < 1 | > 21000 | 52 | 72 |  |  |  |  | O=S(=O)(Cc1ccccc1)Nc1cccc(-c2sccc2-c2cc(Cl)ccc2OCc2ccccc2)c1
2 | 3 | 150 | 15 | 220 | 66 |  |  |  | O=C(O)Cc1cccc(-c2sccc2-c2cc(Cl)ccc2OCc2ccccc2)c1
3 | < 0.5 | 230 | 3 | 90 | 4 |  |  |  | O=C(O)c1cncc(-c2sccc2-c2cc(Cl)ccc2OCc2ccccc2)c1
4 | < 1 | 1200 | 9 | 17 | 97 |  |  |  | CC(NC(=O)c1cccc(-c2sccc2-c2cc(Cl)ccc2OCc2ccccc2)c1)c1cccnc1 (stereo not given)
5 | 4 | 140 | 6 | 280 | 1 | 12 | 20 | 73 | O=C(O)c1cccc(-c2sccc2-c2cc(Cl)ccc2OCc2ccccc2)n1
6 | < 0.5 | 100 | 4 | 70 | 7 |  |  |  | O=C(O)c1cccc(-c2sccc2-c2cc(Cl)ccc2OCc2ccccc2)c1
7 | < 1 | > 21000 | 4 | 5 |  |  |  |  | O=C(Cc1ccccc1)Nc1cccc(-c2sccc2-c2cc(Cl)ccc2OCc2ccccc2)c1
8 | 2 | 220 | 4 | 5 | 70 |  |  |  | OC(O)(c1cncc(-c2sccc2-c2cc(Cl)ccc2OCc2ccccc2)c1)C(F)(F)F
9 |  | 200 | 260 |  |  |  |  |  | OC(c1cncc(-c2sccc2-c2cc(Cl)ccc2OCc2ccccc2)c1)(C(F)(F)F)C(F)(F)F
10 | 2 | 390 | 8 | 18 | 100 |  |  |  | NS(=O)(=O)c1cccc(-c2ccsc2-c2cc(Cl)ccc2OCc2ccccc2)c1
11 | 1 | 120 | 3 | 6 |  |  |  |  | OC(c1cncc(-c2sccc2-c2cc(Cl)ccc2OCc2ccccc2)c1)C(F)(F)F (stereo not given)
12 |  | 360 | 23 | 160 |  |  |  |  | N#CC(O)c1cncc(-c2sccc2-c2cc(Cl)ccc2OCc2ccccc2)c1 (stereo not given)
